Data taken from ChEMBL document CHEMBL5214999, “Identification and Optimization of a Ligand-Efficient Benzoazepinone Bromodomain and Extra Terminal (BET) Family Acetyl-Lysine Mimetic into the Oral Candidate Quality Molecule I-BET432” (J Med Chem, 2022).
≈ marks a conversion by molar mass, not a printed value.

Legend:
[1] = molecular target: T1, Bromodomain-containing protein 4 (Homo sapiens, UniProt O60885); assay: Inhibition of BRD4 BD1 (unknown origin) measured by TR-FRET assay
[2] = Half-life in Wistar Han rat at 2.9 mg/kg, po or 2.1 mg/kg, iv measured upto 24 hrs by LC-MS/MS analysis; type: ADME, organism-based; conditions: in vivo
Procedure, shortened: (§1)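 Male Wistar Han rats and beagle dogs were dosed iv as a 1 h infusion in DMSO with 10% (w/v) Kleptose HPB in saline (2%:98% or 5%:95% v/v). Oral doses were given in 1% (w/v) methylcellulose (400 cps) aqueous suspension. Oral values are means of n = 3 and iv values n = 1 unless otherwise noted.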

[3] = Volume of distribution at steady state in Wistar Han rat at 2.9 mg/kg, po or 2.1 mg/kg, iv measured upto 24 hrs by LC-MS/MS analysis; type: ADME, organism-based; conditions: in vivo, read-out: Vdss; procedure, shortened: as §1
[4] = Intrinsic clearance in rat hepatocytes after 60 mins by LC-MS/MS analysis; type: ADME, cell-based, Hepatocyte; conditions: 1 h
[5] = Clearance in Wistar Han rat blood at 2.9 mg/kg, po or 2.1 mg/kg, iv measured upto 24 hrs by LC-MS/MS analysis; type: ADME, organism-based; conditions: whole blood; procedure, shortened: as §1
[6] = Lipophilicity, logD of compound at pH 7.4 by Chromatography; type: physicochemical; conditions: buffer
[7] = Solubility of the compound at pH 6.5 in fast state simulated intestinal fluid incubated for 16 hrs by HPLC analysis; type: physicochemical; conditions: fasted state simulated intestinal fluid
[8] = Oral bioavailability in Wistar Han rat at 2.9 mg/kg measured upto 24 hrs by LC-MS/MS analysis; type: ADME, organism-based; conditions: in vivo; procedure, shortened: as §1
[9] = Artificial membrane permeability of the compound; type: ADME; conditions: PAMPA; read-out: permeability
[10] = molecular target: C-C motif chemokine 2 (Homo sapiens, UniProt P13500); assay: Inhibition of MCP-1 in LPS-stimulated human whole blood incubate for 24 hrs by immuno assay; type: tissue-based
C-C motif chemokine 2, sequence (P13500 whole entry): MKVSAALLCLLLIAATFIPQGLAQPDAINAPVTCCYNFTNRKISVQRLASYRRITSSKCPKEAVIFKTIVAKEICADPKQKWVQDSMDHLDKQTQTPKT

[11] = molecular target: T1, Bromodomain-containing protein 4; assay: Inhibition of BRD4 BD2 (unknown origin) measured by TR-FRET assay
[12] = Intrinsic clearance in human hepatocytes measured after 120 mins by LC-MS/MS analysis; type: ADME, cell-based, Hepatocyte; conditions: 2 h

IC50 [1]: 0.0251 µM | half-life [2]: 45.6 min | Vd [3]: 1.5 L/kg | CLH [4]: < 0.8 mL/min/g | clearance [5]: 37 mL/min/kg | chromatographic logD [6]: 0.9 | solubility at 16 h [7]: 417 µg/mL (≈ 1330 µM) | bioavailability [8]: 13% | Papp [9]: 0.7 ×10⁻⁶ cm/s | IC50 [10]: 0.0316 µM | IC50 [11]: 0.0398 µM | CLH [12]: < 0.45 mL/min/g
Compound: C[C@H]1C(=O)N(C)C=C(c2cn[nH]c2)c2cc([C@@H](O)CO)ccc21
